Assays:
Homo sapiens [1] = assay: Toxicity in healthy human assessed as occurrence of dizziness at […], po administered as single dose; assay type: organism-based; set-up: route oral; conditions: in vivo
[2] = Cmax in healthy human at 2000 […], po administered as single dose measured after 72 hrs by HPLC method; assay type: ADME, organism-based; set-up: route oral; conditions: in vivo
In short: (§1)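 Healthy fasting male volunteers, two groups of six, each given two of three single oral capsule doses plus a random placebo, with a 2-week washout. About 12 blood samples were taken over 24 h, then at 48 and 72 h. Plasma was assayed by validated HPLC-UV (LLOQ 48 ng/ml). Noncompartmental analysis: Cmax/Tmax observed, AUC0-t* by linear trapezoid, λz from the terminal log-linear phase, AUC0-∞ = AUC0-t* + C*/λz.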

[3] = AUC (0 to t) in healthy human at 500 mg, po administered as single dose measured after 72 hrs by HPLC method; conditions: plasma
[4] = Terminal half life in healthy human at 1750 mg, po administered as single dose measured after 72 hrs by HPLC method; conditions: in vivo, read-out: beta t1/2 (converted)
[5] = Cmax in healthy human at 500 mg, po administered as single dose measured after 72 hrs by HPLC method; conditions: in vivo
[6] = AUC (0 to infinity) in healthy human at 1000 mg, po administered as single dose measured after 72 hrs by HPLC method; conditions: plasma
[7] = Terminal half life in healthy human at 250 mg, po administered as single dose measured after 72 hrs by HPLC method; conditions: in vivo, read-out: beta t1/2 (converted)
[8] = Tmax in healthy human at 500 […], po administered as single dose measured after 72 hrs by HPLC method; assay type: ADME, organism-based; set-up: route oral; conditions: in vivo; in short: as §1
[9] = Terminal half life in healthy human at 500 mg, po administered as single dose measured after 72 hrs by HPLC method; conditions: in vivo, read-out: beta t1/2 (converted)
Homo sapiens [10] = assay: Hepatotoxicity in healthy human assessed as elevated alkaline phosphatase level at 1000 […], po administered as single dose after 72 hrs; assay type: toxicity, organism-based; set-up: route oral; conditions: in vivo
Homo sapiens [11] = assay: Hepatotoxicity in healthy human assessed as elevated bilirubin level at 1000 […], po administered as single dose after 48 hrs; assay type: toxicity, organism-based; set-up: route oral; conditions: in vivo
[12] = Cmax in healthy human at 1000 mg, po administered as single dose measured after 72 hrs by HPLC method; conditions: in vivo
[13] = First-order absorption rate constant in healthy human at 250 to 2000 mg, po administered as single dose by HPLC method; conditions: in vivo
[14] = AUC (0 to infinity) in healthy human at 1750 mg, po administered as single dose measured after 72 hrs by HPLC method; conditions: plasma
[15] = AUC (0 to t) in healthy human at 1750 […], po administered as single dose measured after 72 hrs by HPLC method; assay type: ADME, organism-based; set-up: time < 72 hr, route oral; conditions: plasma; in short: as §1
Homo sapiens [16] = assay: Hepatotoxicity in healthy human assessed as elevated aspartate transaminase level at 1000 […], po administered as single dose after 72 hrs; assay type: toxicity, organism-based; set-up: route oral; conditions: in vivo
Homo sapiens [17] = assay: Hepatotoxicity in healthy human assessed as elevated alkaline phosphatase level at 1000 […], po administered as single dose after 48 hrs; assay type: toxicity, organism-based; set-up: route oral; conditions: in vivo
[18] = Terminal half life in healthy human at 1500 mg, po administered as single dose measured after 72 hrs by HPLC method; conditions: in vivo, read-out: beta t1/2 (converted)
[19] = Relative bioavailability in healthy human at 1500 to 2000 […], po administered as single dose by HPLC method; assay type: ADME, organism-based; conditions: in vivo
In short: (§2)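 Population PK model: one compartment, first-order absorption with lag time, first-order elimination, fitted to plasma HPLC concentrations from single oral doses of 250–2,000 mg in healthy fasting men. F for 250–500 mg was fixed at 1, and doses of 1,500–2,000 mg were assumed to share one F. Posterior predictive check used.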

[20] = Tmax in healthy human at […], po administered as single dose measured after 72 hrs by HPLC method; assay type: ADME, organism-based; set-up: route oral; conditions: in vivo; in short: as §1
[21] = AUC (0 to t) in healthy human at 1000 mg, po administered as single dose measured after 72 hrs by HPLC method; conditions: plasma
[22] = AUC (0 to infinity) in healthy human at […], po administered as single dose measured after 72 hrs by HPLC method; assay type: ADME, organism-based; set-up: time infinity, route oral; conditions: plasma; in short: as §1
[23] = Relative bioavailability in healthy human at 1000 […], po administered as single dose by HPLC method; assay type: ADME, organism-based; conditions: in vivo; in short: as §2
[24] = Tmax in healthy human at 1750 mg, po administered as single dose measured after 72 hrs by HPLC method; conditions: in vivo
[25] = Tmax in healthy human at 1000 […], po administered as single dose measured after 72 hrs by HPLC method; assay type: ADME, organism-based; set-up: route oral; conditions: in vivo; in short: as §1
[26] = Cmax in healthy human at 1750 mg, po administered as single dose measured after 72 hrs by HPLC method; conditions: in vivo
[27] = AUC (0 to t) in healthy human at 250 mg, po administered as single dose measured after 72 hrs by HPLC method; conditions: plasma
[28] = Relative bioavailability based on AUC (0 to infinity) in healthy human at 1750 […], po administered as single dose by HPLC method; assay type: ADME, organism-based; conditions: in vivo
In short: (§3)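 Relative bioavailability is AUC0-∞ at the test dose relative to the group's reference dose: 250 mg for group 1 (1,000 and 1,750 mg), 500 mg for group 2 (1,500 and 2,000 mg). Same volunteers, single oral doses, plasma sampling to 72 h and HPLC-UV assay as above.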

[29] = Relative bioavailability based on AUC (0 to infinity) in healthy human at 1500 […], po administered as single dose by HPLC method; assay type: ADME, organism-based; conditions: in vivo; in short: as §3
[30] = AUC (0 to t) in healthy human at 2000 […], po administered as single dose measured after 72 hrs by HPLC method; assay type: ADME, organism-based; set-up: time < 72 hr, route oral; conditions: plasma; in short: as §1
[31] = Relative bioavailability based on AUC (0 to infinity) in healthy human at 2000 […], po administered as single dose by HPLC method; assay type: ADME, organism-based; conditions: in vivo; in short: as §3
[32] = Cmax in healthy human at 250 mg, po administered as single dose measured after 72 hrs by HPLC method; conditions: in vivo
[33] = AUC (0 to infinity) in healthy human at 500 […], po administered as single dose measured after 72 hrs by HPLC method; assay type: ADME, organism-based; set-up: time infinity, route oral; conditions: plasma; in short: as §1
[34] = Cmax in healthy human at 1500 mg, po administered as single dose measured after 72 hrs by HPLC method; conditions: in vivo
Homo sapiens [35] = assay: Absorption time lag in healthy human at 250 to 2000 […], po administered as single dose by HPLC method; assay type: ADME, organism-based; set-up: route oral; conditions: in vivo; in short: as §2
[36] = AUC (0 to infinity) in healthy human at 2000 mg, po administered as single dose measured after 72 hrs by HPLC method; conditions: plasma
[37] = AUC (0 to t) in healthy human at 1500 […], po administered as single dose measured after 72 hrs by HPLC method; assay type: ADME, organism-based; set-up: time < 72 hr, route oral; conditions: plasma; in short: as §1
[38] = Terminal half life in healthy human at 2000 mg, po administered as single dose measured after 72 hrs by HPLC method; conditions: in vivo, read-out: beta t1/2 (converted)
Homo sapiens [39] = assay: Hepatotoxicity in healthy human assessed as elevated bilirubin level at 1000 […], po administered as single dose after 72 hrs; assay type: toxicity, organism-based; set-up: route oral; conditions: in vivo
Homo sapiens [40] = assay: Volume of distribution in healthy human at 250 to 2000 […], po administered as single dose by HPLC method; assay type: ADME, organism-based; set-up: route oral; conditions: in vivo; in short: as §2
[41] = Tmax in healthy human at 1500 […], po administered as single dose measured after 72 hrs by HPLC method; assay type: ADME, organism-based; set-up: route oral; conditions: in vivo; in short: as §1
[42] = Tmax in healthy human at 2000 mg, po administered as single dose measured after 72 hrs by HPLC method; conditions: in vivo
Homo sapiens [43] = assay: Toxicity in healthy human assessed as occurrence of headache at […], po administered as single dose; assay type: organism-based; set-up: route oral; conditions: in vivo
[44] = AUC (0 to infinity) in healthy human at 1500 mg, po administered as single dose measured after 72 hrs by HPLC method; conditions: plasma
[45] = Oral clearance in healthy human at 250 to 2000 […] administered as single dose by HPLC method; assay type: ADME, organism-based; conditions: in vivo; in short: as §2
[46] = Terminal half life in healthy human at 1000 mg, po administered as single dose measured after 72 hrs by HPLC method; conditions: in vivo, read-out: beta t1/2 (converted)
Homo sapiens [47] = assay: Hepatotoxicity in healthy human assessed as elevated aspartate transaminase level at 1000 […], po administered as single dose after 48 hrs; assay type: toxicity, organism-based; set-up: route oral; conditions: in vivo
Homo sapiens [48] = assay: Hepatotoxicity in healthy human assessed as elevated bilirubin level at 1000 […], po administered as single dose after 7 days post dosing; assay type: toxicity, organism-based; set-up: route oral; conditions: in vivo, 168 h

Cmax [2]: 6420 ng/mL
AUC(0-t) at 72 h [3]: 24300 ng·h/mL
half-life [4]: 2.12 h
Cmax [5]: 3990 ng/mL
AUC(0-inf) [6]: 32500 ng·h/mL
half-life [7]: 2.53 h
Tmax [8]: 3 h
half-life [9]: 2.22 h
Cmax [12]: 5140 ng/mL
Ka [13]: 0.000113 s⁻¹
AUC(0-inf) [14]: 37900 ng·h/mL
AUC(0-t) at 72 h [15]: 37400 ng·h/mL
half-life [18]: 2.21 h
bioavailability [19]: 43.9%
Tmax [20]: 2 h
AUC(0-t) at 72 h [21]: 32100 ng·h/mL
AUC(0-inf) [22]: 11600 ng·h/mL
bioavailability [23]: 61.6%
Tmax [24]: 4 h
Tmax [25]: 4 h
Cmax [26]: 6440 ng/mL
AUC(0-t) at 72 h [27]: 11300 ng·h/mL
bioavailability [28]: 47%
bioavailability [29]: 41%
AUC(0-t) at 72 h [30]: 40200 ng·h/mL
bioavailability [31]: 41%
Cmax [32]: 2210 ng/mL
AUC(0-inf) [33]: 24600 ng·h/mL
Cmax [34]: 4850 ng/mL
Tlag (Homo sapiens [35]): 0.695 h
AUC(0-inf) [36]: 40700 ng·h/mL
AUC(0-t) at 72 h [37]: 30300 ng·h/mL
half-life [38]: 2.09 h
Vd (Homo sapiens [40]): 41.5 L
Tmax [41]: 2 h
Tmax [42]: 4 h
AUC(0-inf) [44]: 30600 ng·h/mL
CL/F [45]: 367 mL/min
half-life [46]: 2.06 h
Compound: C[C@@H]([C@H](N)C(=O)N[C@H](C(=O)O)[C@H]1O[C@@H](n2ccc(=O)[nH]c2=O)[C@H](O)[C@@H]1O)[C@H](O)c1ccc(O)cn1 [NIKKOMYCIN]
Activity (Homo sapiens [1]): Toxic
Activity (Homo sapiens [10]): Toxic
Activity (Homo sapiens [11]): Non-toxic
Activity (Homo sapiens [16]): Toxic
Activity (Homo sapiens [17]): Non-toxic
Activity (Homo sapiens [39]): Toxic
Activity (Homo sapiens [43]): Toxic
Activity (Homo sapiens [47]): Non-toxic
Activity (Homo sapiens [48]): Non-toxic

Reference: ChEMBL document CHEMBL1649469, “Pharmacokinetics of nikkomycin Z after single rising oral doses” (Antimicrob Agents Chemother, 2009)
